Results published in ChEMBL document CHEMBL4680226, “Design, synthesis, and evaluation of N-phenyl-4-(2-phenylsulfonamido)-benzamides as microtubule-targeting agents in drug-resistant cancer cells, displaying HDAC inhibitory response” (Eur J Med Chem, 2020).
pIC50: −log10 of the molar value. The source made the active and inactive calls. No cut-off for these calls is given here.

How the values were obtained:
[1] = Antiproliferative activity against human KB-VIN cells incubated for 48 hrs by SRB assay; type: functional; conditions: KBVIN
In short: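 KB parental and resistant sublines kept in RPMI 1640 with 5% FBS at 37 °C, 5% CO2. Cells plated, left overnight, then given graded compound concentrations for 48 h. A time-zero plate was fixed with 10% TCA at dosing. Cells were stained with 0.4% SRB in 1% acetic acid, unbound dye washed off, bound dye dissolved in 10 mM Tris base, and absorbance read at 515 nm.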

[2] = biological target: Histone deacetylase 1 (Homo sapiens, UniProt Q13547); test: Inhibition of recombinant human full-length C-terminal FLAG-His tagged HDAC1 (1 to 482 residues) expressed in Sf21 insect cells using RHK-K(Ac)-AMC as substrate measured after 60 mins by fluorescence assay
Sequence of Histone deacetylase 1 (Q13547 whole entry, the tested form may be a part): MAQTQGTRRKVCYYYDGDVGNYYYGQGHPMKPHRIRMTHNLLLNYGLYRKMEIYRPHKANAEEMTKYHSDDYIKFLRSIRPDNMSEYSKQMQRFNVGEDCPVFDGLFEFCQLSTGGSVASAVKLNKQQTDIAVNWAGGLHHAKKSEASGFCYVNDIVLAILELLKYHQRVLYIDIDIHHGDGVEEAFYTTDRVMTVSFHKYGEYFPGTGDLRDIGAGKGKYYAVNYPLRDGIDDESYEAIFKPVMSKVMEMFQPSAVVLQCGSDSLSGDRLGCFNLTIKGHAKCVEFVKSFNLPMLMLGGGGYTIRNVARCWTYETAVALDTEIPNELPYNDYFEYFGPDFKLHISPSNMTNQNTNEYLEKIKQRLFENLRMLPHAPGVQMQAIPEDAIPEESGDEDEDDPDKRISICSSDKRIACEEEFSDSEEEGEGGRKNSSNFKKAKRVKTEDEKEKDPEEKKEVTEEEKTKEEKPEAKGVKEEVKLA

[3] = system: KB-VIN; test: Induction of apoptosis in human KB-VIN cells assessed as increase in activated gammaH2AX expression by Western blot analysis; type: functional, cell-based
In short: (§1)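 Resistant KB cells attached overnight, then drug-treated at the stated concentrations and times (24 h or 48 h). Lysates were immunoblotted for cleaved PARP, caspase-3, -8 and -9, and γH2AX, with anti-mouse or anti-rabbit IgG secondaries.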

[4] = system: KB-VIN; test: Induction of apoptosis in human KB-VIN cells assessed as increase in cleaved caspase-3 expression by Western blot analysis; type: functional, cell-based; in short: as §1
[5] = system: KB-VIN; test: Induction of apoptosis in human KB-VIN cells assessed as increase in cleaved caspase-8 expression by Western blot analysis; type: functional, cell-based; in short: as §1
[6] = system: KB-VIN; test: Induction of apoptosis in human KB-VIN cells assessed as increase in cleaved caspase-9 expression by Western blot analysis; type: functional, cell-based; in short: as §1
[7] = system: KB7D; test: Induction of apoptosis in human KB7D cells assessed as increase in cleaved caspase-3 expression by Western blot analysis; type: functional, cell-based; in short: as §1
[8] = system: KB7D; test: Induction of apoptosis in human KB7D cells assessed as increase in cleaved caspase-8 expression by Western blot analysis; type: functional, cell-based
In short: (§2)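 KB-7D cells in RPMI 1640 with 5% FBS and 1% penicillin-streptomycin at 37 °C, 5% CO2, attached overnight. Treated with indicated concentrations for 24 or 48 h, lysed, and immunoblotted for cleaved caspases.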

[9] = system: KB7D; test: Induction of apoptosis in human KB7D cells assessed as increase in cleaved caspase-9 expression by Western blot analysis; type: functional, cell-based; in short: as §2
[10] = system: KB-VIN; test: Induction of apoptosis in human KB-VIN cells assessed as increase in cleaved PARP expression at 0.1 to 0.5 uM measured after 24 hrs by Western blot analysis; type: functional, cell-based; conditions: dose 0.1-0.5 µM; in short: as §1
[11] = system: KB-VIN; test: Induction of apoptosis in human KB-VIN cells assessed as increase in cleaved caspase-8 expression at 0.1 to 0.5 uM measured after 24 hrs by Western blot analysis; type: functional, cell-based; conditions: dose 0.1-0.5 µM; in short: as §1
[12] = system: KB-VIN; test: Induction of apoptosis in human KB-VIN cells assessed as increase in cleaved caspase-9 expression at 0.1 to 0.5 uM measured after 24 hrs by Western blot analysis; type: functional, cell-based; conditions: dose 0.1-0.5 µM; in short: as §1
[13] = system: KB7D; test: Induction of apoptosis in human KB7D cells assessed as increase in activated gammaH2AX expression at 0.1 to 0.5 uM measured after 24 hrs by Western blot analysis; type: functional, cell-based; conditions: dose 0.1-0.5 µM; in short: as §1
[14] = system: KB-VIN; test: Induction of apoptosis in human KB-VIN cells assessed as increase in cleaved PARP expression at 0.05 uM measured after 48 hrs by Western blot analysis; type: functional, cell-based; in short: as §1
[15] = system: KB-VIN; test: Induction of apoptosis in human KB-VIN cells assessed as increase in cleaved caspase-9 expression at 0.05 uM measured after 48 hrs by Western blot analysis; type: functional, cell-based; in short: as §1
[16] = system: KB7D; test: Cell cycle arrest in human KB7D cells assessed as increase in accumulation at sub-G1 phase at 0.01 to 0.1 uM measured after 48 hrs by propidium iodide staining based flow cytometry; type: functional; conditions: dose 0.01-0.1 µM
In short: (§3)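 Cells seeded at 2.5×10^5 per well and exposed to DMSO or compound for the stated times. They were washed in PBS and fixed overnight in ice-cold 70% ethanol at −20 °C. Staining used propidium iodide 80 µg/mL with 0.1% Triton X-100 and RNase A 100 µg/mL in PBS. DNA content was read by FACScan flow cytometry.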

[17] = system: KB7D; test: Induction of apoptosis in human KB7D cells assessed as increase in cleaved caspase-3 expression at 0.01 to 0.1 uM measured after 48 hrs by Western blot analysis; type: functional, cell-based; conditions: dose 0.01-0.1 µM; in short: as §1
[18] = system: KB7D; test: Induction of apoptosis in human KB7D cells assessed as increase in activated gammaH2AX expression at 0.01 to 0.1 uM measured after 48 hrs by Western blot analysis; type: functional, cell-based; conditions: dose 0.01-0.1 µM; in short: as §1
[19] = system: KB-VIN; test: Cell cycle arrest in human KB-VIN cells assessed as increase in accumulation at G2/M phase at 0.01 to 0.05 uM measured after 18 to 24 hrs by propidium iodide staining based flow cytometry; type: functional; conditions: dose 0.01-0.05 µM, time 18-24 hrs; in short: as §3
[20] = system: KB7D; test: Cell cycle arrest in human KB7D cells assessed as increase in accumulation at G2/M phase at 0.01 to 0.05 uM measured after 18 to 24 hrs by propidium iodide staining based flow cytometry; type: functional; conditions: dose 0.01-0.05 µM, time 18-24 hrs; in short: as §3
[21] = biological target: T1, Tubulin (Homo sapiens) (UniProt P68371+Q9H4B7+P0DPH7+P68366+Q13509+Q71U36+P04350+Q3ZCM7+P07437+P68363+Q9BQE3+Q6PEY2+Q13885+Q9BVA1+Q9BUF5); test: Induction of microtubule disruption in human KB-VIN cells at 0.05 uM measured after 24 hrs by DAPI staining based deconvolution fluorescence microscopic analysis; type: cell-based
In short: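 Cells on glass coverslips treated 24 h, fixed in 4% paraformaldehyde for 15 min, and permeabilized with 0.5% Triton X-100. Blocked in PBS/2% BSA, stained with anti-beta-tubulin (1:250) and Alexa 488 anti-mouse (1:250), and mounted with DAPI. Imaged by wide-field deconvolution microscopy.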

[22] = biological target: T1, Tubulin (Homo sapiens); test: Induction of microtubule disruption in human KB-VIN cells assessed as polymerized fraction at 0.01 uM measured after 16 hrs by SDS-PAGE analysis (reference value: 23.1 to 25.5%); type: cell-based
In short: (§4)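 KB-Vin or KB-7D cells treated 16 h, then lysed 5 min at 37 °C in the dark in hypotonic buffer (1% NP-40, 1 mmol/L MgCl2, 2 mmol/L EGTA, 50 mmol/L Tris-HCl pH 6.8, protease inhibitors). Spun 13000 rpm, 10 min, room temperature. Soluble supernatant and resuspended polymerized pellet run on SDS-PAGE.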

[23] = biological target: T1, Tubulin (Homo sapiens); test: Induction of microtubule disruption in human KB-VIN cells assessed as polymerized fraction at 0.1 uM measured after 16 hrs by SDS-PAGE analysis (reference value: 23.1 to 25.5%); type: cell-based; in short: as §4
[24] = biological target: T1, Tubulin (Homo sapiens); test: Induction of microtubule disruption in human KB-VIN cells assessed as polymerized fraction at 1 uM measured after 16 hrs by SDS-PAGE analysis (reference value: 23.1 to 25.5%); type: cell-based; in short: as §4
[25] = biological target: T1, Tubulin (Homo sapiens); test: Induction of microtubule disruption in human KB7D cells assessed as polymerized fraction at 0.01 uM measured after 16 hrs by SDS-PAGE analysis (reference value: 26.4 to 29%); type: cell-based; in short: as §4
[26] = biological target: T1, Tubulin (Homo sapiens); test: Induction of microtubule disruption in human KB7D cells assessed as polymerized fraction at 1 uM measured after 16 hrs by SDS-PAGE analysis (reference value: 26.4 to 29%); type: cell-based; in short: as §4

In the case of `COc1ccc(S(=O)(=O)Nc2ccccc2NCc2ccc(C(=O)Nc3ccccc3N)cc2)cc1`, the GI50 [1] was 0.022 µM, the pIC50 [2] was 5.97 and the Activity [3] was “Dose-dependent effect”. For the same compound, the Activity [4] was “Dose-dependent effect”, the Activity [5] was “Dose-dependent effect” and the Activity [6] was “Dose-dependent effect”. For the same compound, the Activity [7] was “Dose-dependent effect”, the Activity [8] was “Dose-dependent effect” and the Activity [9] was “Dose-dependent effect”. The Activity [10] was “Active”, the Activity [11] was “Active” and the Activity [12] was “Active”. For the same compound, the Activity [13] was “Active”, the Activity [14] was “Active” and the Activity [15] was “Active”. For the same compound, the Activity [16] was “Active”, the Activity [17] was “Active” and the Activity [18] was “Active”. The Activity [19] was “Active”, the Activity [20] was “Active” and the Activity [21] was “Active”. For the same compound, the Activity [22] was 25.9%, the Activity [23] was 20.4% and the Activity [24] was 17.8%. The Activity [25] was 14.4% and the Activity [26] was 16%.
